Activity calls are given as the source filed them. The rule behind the calls is not given here.
Columns and labels:
Rattus norvegicus [1] = test: Antiinflammatory activity in Sprague-Dawley rat assessed as inhibition of carrageenan-induced paw edema at 150 mg/kg, po after 3 hrs; type: functional
Method in brief: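 Given by mouth in 1 mL water or 1% aqueous sodium carboxymethylcellulose to adult Charles River Sprague-Dawley rats (seven per group), 2 h before a footpad injection of 0.05 mL 1% carrageenan in pyrogen-free saline. After 3 h, rats were killed and paws removed and weighed, with the contralateral paw as control. Read-out was percent inhibition of edema.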

Rattus norvegicus [2] = test: Central nervous system activity in ip dosed rat assessed as induction of depressant; type: functional
Method in brief: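 Young adult female rats received 5% solutions or dispersions (two drops Tween 80) in water at 200, 100 and 50 mg/kg. Compounds active at 50 mg/kg were also given at 25 and 12.5 mg/kg. The ED value was the lowest dose that decreased motor activity in 2/2 rats.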

Rattus norvegicus [3] = test: Toxicity in rat at 100 mg/kg, ip; type: organism-based; parameters: dose 100 mg/kg, route intraperitoneal; settings: in vivo
Rattus norvegicus [4] = test: Toxicity in Sprague-Dawley rat assessed as induction of ulcer at 150 to 600 mg/kg, po after 6 hrs; type: organism-based; parameters: dose 150-600 mg/kg, route oral; settings: in vivo
Method in brief: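 Male Sprague-Dawley rats were kept without food pellets, with free access to water containing 5% dextrose, for 48 h. The compound, dissolved or suspended in water, was then given by gavage at 150, 300 and 600 mg/kg, eight rats per dose.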

[5] = Toxicity in po dosed Sprague-Dawley rat; type: organism-based; settings: in vivo
Rattus norvegicus [6] = test: Central nervous system activity in rat assessed as induction of depressant at 100 mg/kg, po; type: functional, organism-based; parameters: dose 100 mg/kg

| Compound | inhibition in vivo at 150 mg/kg (Rattus norvegicus [1]) [%] | ED (Rattus norvegicus [2]) [mg/kg] | other results |
| --- | --- | --- | --- |
| CN1C/C(=C\c2ccccc2)C2=NN(C)[C@@H](c3ccccc3)[C@@H]2C1.Cl | 22 | 50 |  |
| CN(C)CCCN1N=C2/C(=C\c3ccccc3)CCCC2C1c1ccccc1.O=C(O)C(=O)O (configuration not stated) |  | 50 |  |
| CNC(=O)N1C/C(=C\c2ccccc2)C2=NN(C)C(c3ccccc3)C2C1.Cl (configuration not stated) |  | >200 |  |
| CC(=O)N1N=C2/C(=C/c3ccccc3)CN(C)CC2C1c1ccccc1.Cl (configuration not stated) |  | 200 |  |
| CCN1C/C(=C\c2ccccc2)C2=NN(C)C(c3ccccc3)C2C1.Cl (configuration not stated) |  | 200 |  |
| CN1N=C2/C(=C/c3ccccc3)CN(C(=N)N)CC2C1c1ccccc1.Cl (configuration not stated) |  | 200 |  |
| CN1CCN(CCCN2N=C3/C(=C\c4ccccc4)CCCC3C2c2ccccc2)CC1.O=C(O)/C=C\C(=O)O (configuration not stated) |  | 200 |  |
| CN1C/C(=C\c2ccccc2Cl)C2=NN(C)C(c3ccccc3Cl)C2C1.Cl (configuration not stated) |  | >200 |  |
| CN1C/C(=C\c2ccccc2)C2=NNC(c3ccccc3)C2C1.Cl (configuration not stated) |  | 50 |  |
| CCCCN1C/C(=C\c2ccccc2)C2=NN(C)C(c3ccccc3)C2C1.Cl (configuration not stated) |  | 100 |  |
| CCCCN1N=C2/C(=C/c3ccccc3)CN(C)CC2C1c1ccccc1.Cl (configuration not stated) | 26 | >200 |  |
| CN1N=C2/C(=C/c3ccccc3)CN(C(N)=O)CC2C1c1ccccc1 (configuration not stated) |  | >200 |  |
| CCC(=O)N1C/C(=C\c2ccccc2)C2=NN(C)C(c3ccccc3)C2C1 (configuration not stated) |  | 200 |  |
| CN(C)CCCN1N=C2/C(=C/c3ccccc3)CN(C)CC2C1c1ccccc1.Cl (configuration not stated) |  | 100 |  |
| C(=C1\CCCC2C1=NN(CCCN1CCCCC1)C2c1ccccc1)/c1ccccc1.O=C(O)/C=C\C(=O)O (configuration not stated) |  | 200 |  |
| CC(=O)N1C/C(=C\c2ccccc2)C2=NN(C)C(c3ccccc3)C2C1 (configuration not stated) |  | 100 |  |
| CN(C)CCN1N=C2/C(=C\c3ccccc3)CCCC2C1c1ccccc1.O=C(O)/C=C\C(=O)O (configuration not stated) |  | 100 |  |
| CN1N=C2/C(=C/c3ccccc3)CN(CCc3ccccc3)CC2C1c1ccccc1.Cl (configuration not stated) | 32 | 100 |  |

| Compound | inhibition in vivo at 150 mg/kg (Rattus norvegicus [1]) [%] | ED (Rattus norvegicus [2]) [mg/kg] | other results |
| --- | --- | --- | --- |
| CN1N=C2/C(=C\c3ccccc3)CCCC2C1c1ccccc1 (configuration not stated) |  | >200 |  |
| CN1C/C(=C\c2ccccc2)C2=NN(CCO)C(c3ccccc3)C2C1.Cl (configuration not stated) | 41 | 200 |  |
| CN(C)CCN1N=C2/C(=C/c3ccccc3)CN(C)CC2C1c1ccccc1.Cl (configuration not stated) |  | 25 | Activity (Rattus norvegicus [3]): Toxic |
| CN1C/C(=C\c2ccc(Cl)cc2)C2=NN(C)C(c3ccc(Cl)cc3)C2C1.Cl (configuration not stated) | 17 | >200 |  |
| CN1N=C2/C(=C/c3ccccc3)CN(Cc3ccccc3)CC2C1c1ccccc1.Cl (configuration not stated) | 0 | 100 |  |
| COc1ccc(/C=C2\CN(C)CC3C2=NN(C)C3c2ccc(OC)cc2)cc1.Cl (configuration not stated) | 29 | >200 |  |
| CN1C/C(=C\c2cccc(Cl)c2)C2=NN(C)C(c3cccc(Cl)c3)C2C1.Cl (configuration not stated) |  | >200 |  |
| CCCCC1C(=O)N(c2ccccc2)N(c2ccccc2)C1=O [PHENYLBUTAZONE] | 51 |  | Activity (Rattus norvegicus [4]): Non-toxic; LD50 [5]: 1200 mg/kg |
| CN1N=C2/C(=C/c3ccccc3)CNCC2C1c1ccccc1.Cl (configuration not stated) |  | 12.5 | Activity (Rattus norvegicus [6]): Active |
| C(=C1\CCCC2C1=NN(CCCN1CCOCC1)C2c1ccccc1)/c1ccccc1.Cl (configuration not stated) | 30 | 100 |  |
| CCCN1N=C2/C(=C/c3ccccc3)CN(C)CC2C1c1ccccc1.O=P(O)(O)O (configuration not stated) | 47 | 100 | Activity (Rattus norvegicus [4]): Non-toxic; LD50 [5]: 5400 mg/kg |
| CN1C/C(=C\c2ccccc2)C2=NN(CC(F)(F)F)C(c3ccccc3)C2C1.Cl (configuration not stated) | 27 | 100 |  |
| CN1C/C(=C\c2ccccc2)C2=NN(CCCc3ccccc3)C(c3ccccc3)C2C1.Cl (configuration not stated) |  | >200 |  |
| CCCC(C)(COC(N)=O)COC(N)=O [MEPROBAMATE] |  | 50 |  |
| CCN1N=C2/C(=C/c3ccccc3)CN(C)CC2C1c1ccccc1.Cl (configuration not stated) |  | >200 |  |
| CC(=O)CCN1C/C(=C\c2ccccc2)C2=NN(C)C(c3ccccc3)C2C1.Cl (configuration not stated) |  | >200 |  |
| CN(C)CCCN1N=C2/C(=C/c3ccccc3)CN(CCc3ccccc3)CC2C1c1ccccc1.O=C(O)/C=C\C(=O)O (configuration not stated) |  | >200 |  |
| CCN(CC)CCCN1N=C2/C(=C\c3ccccc3)CCCC2C1c1ccccc1.O=C(O)/C=C\C(=O)O (configuration not stated) |  | 100 |  |

Reference: ChEMBL document CHEMBL3228030, “Bicyclic pyrazolines, potential central nervous system depressants and antiinflammatory agents” (J Med Chem, 1979)
